The values that follow come from article PMC12612033 (Scientific Reports, 2025).

T1 sequence (P53341 whole entry): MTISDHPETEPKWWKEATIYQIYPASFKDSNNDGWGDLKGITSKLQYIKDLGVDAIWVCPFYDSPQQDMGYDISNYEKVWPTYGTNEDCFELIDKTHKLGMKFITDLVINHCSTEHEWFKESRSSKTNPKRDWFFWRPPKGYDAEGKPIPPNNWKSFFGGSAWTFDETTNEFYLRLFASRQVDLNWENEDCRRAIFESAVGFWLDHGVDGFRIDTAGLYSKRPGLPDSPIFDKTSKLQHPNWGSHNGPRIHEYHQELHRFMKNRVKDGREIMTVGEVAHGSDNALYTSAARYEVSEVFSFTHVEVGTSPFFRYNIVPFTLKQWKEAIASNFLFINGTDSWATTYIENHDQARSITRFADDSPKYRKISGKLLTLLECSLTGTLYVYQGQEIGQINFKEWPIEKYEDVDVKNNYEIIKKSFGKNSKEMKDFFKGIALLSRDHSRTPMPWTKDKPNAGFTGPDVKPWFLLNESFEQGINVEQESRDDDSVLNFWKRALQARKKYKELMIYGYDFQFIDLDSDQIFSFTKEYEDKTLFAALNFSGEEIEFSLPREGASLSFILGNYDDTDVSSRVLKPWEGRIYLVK

One assay addresses T1, α-glucosidase (Saccharomyces cerevisiae, UniProt P53341). In words: α-Glucosidase kinetic study. Format: biochemical. The following applies: Lineweaver–Burk plot; Km increases, Vmax unchanged.
Regarding `Nc1c(-c2ccc(Cl)cc2)nc2ncnn2c1-c1ccc(Cl)cc1` [9s, 5,7-Bis(4-chlorophenyl)-[1,2,4]triazolo[1,5-a]pyrimidin-6-amine], the Mode of inhibition result was “competitive”.

In the next assay the target is T1, α-glucosidase. In words: Circular dichroism spectroscopy of α-glucosidase secondary structure. The following applies: CD, α-glucosidase in the presence of 9s. Put shortly: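 Far-UV CD spectra (190–240 nm) recorded for yeast α-glucosidase alone and for its complex with the test compound. Spectra were deconvoluted into α-helix, β-sheet, β-turn and random-coil fractions, and the complex was compared with native enzyme.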
In general terms: Circular dichroism is widely used to follow secondary structure.
Consider `Nc1c(-c2ccc(Cl)cc2)nc2ncnn2c1-c1ccc(Cl)cc1` [9s, 5,7-Bis(4-chlorophenyl)-[1,2,4]triazolo[1,5-a]pyrimidin-6-amine], for which the “Random coils content of α-glucosidase” value is recorded as 0%, the “α-Helix content of α-glucosidase” value was determined as 41.2% and the “β-Turn content of α-glucosidase” value is on record as 51.4%.

A further assay concerns α-amylase. In words: α-Amylase inhibition assay. The following applies: at a concentration of 100 µM, mean ± SD. Format: biochemical.
As to `C[C@H]1O[C@H](O[C@H]2[C@H](O)[C@@H](O)[C@@H](O[C@H]3[C@H](O)[C@@H](O)C(O)O[C@@H]3CO)O[C@@H]2CO)[C@H](O)[C@@H](O)[C@@H]1N[C@H]1C=C(CO)[C@@H](O)[C@H](O)[C@H]1O` (stereo partly drawn) [Acarbose], the “Inhibition of α-amylase activity (%)” value is on record as 50.1 ± 0.5%.

The target in a further assay is Saccharomyces cerevisiae α-glucosidase (Saccharomyces cerevisiae, UniProt P53341). In words: α-Glucosidase inhibition assay. Format: biochemical.
Saccharomyces cerevisiae α-glucosidase, sequence (P53341 whole entry): as above
Conditions: not given
The term IC50 denotes the concentration at which inhibition is half-maximal. Read a high IC50 as a need for much substance. `Nc1c(-c2ccccc2)nc2ncnn2c1-c1ccccc1` [9a, 5,7-Diphenyl-[1,2,4]triazolo[1,5-a]pyrimidin-6-amine] yielded an IC50 of 97.02 ± 0.83 µM.

In turn, `COc1ccc(-c2c(N)c(-c3ccccc3)nc3ncnn23)cc1` [9b, 7-(4-Methoxyphenyl)-5-phenyl-[1,2,4]triazolo[1,5-a]pyrimidin-6-amine] showed an IC50 of 70.85 ± 0.27 µM.

The molecule `Nc1c(-c2ccccc2)nc2ncnn2c1-c1ccc(Cl)cc1` [9c, 7-(4-Chlorophenyl)-5-phenyl-[1,2,4]triazolo[1,5-a]pyrimidin-6-amine] registered an IC50 of 56.2 ± 0.68 µM.

In turn, `Nc1c(-c2ccccc2)nc2ncnn2c1-c1ccc(Br)cc1` [9f, 7-(4-Bromophenyl)-5-phenyl-[1,2,4]triazolo[1,5-a]pyrimidin-6-amine] displayed an IC50 of 65.09 ± 0.38 µM.

In turn, `Nc1c(-c2ccccc2)nc2ncnn2c1-c1cccs1` [9g, 5-Phenyl-7-(thiophen-2-yl)-[1,2,4]triazolo[1,5-a]pyrimidin-6-amine] gave an IC50 of 140 ± 1.55 µM.

`Cc1ccc(-c2nc3ncnn3c(-c3ccccc3)c2N)cc1` [9h, 7-Phenyl-5-(p-tolyl)-[1,2,4]triazolo[1,5-a]pyrimidin-6-amine] had an IC50 of 94.52 ± 0.72 µM.

`Cc1ccc(-c2nc3ncnn3c(-c3cccs3)c2N)cc1` [9l, 7-(Thiophen-2-yl)-5-(p-tolyl)-[1,2,4]triazolo[1,5-a]pyrimidin-6-amine]: the IC50 came out at 151.3 ± 0.56 µM.

On to `COc1ccc(-c2nc3ncnn3c(-c3ccccc3)c2N)cc1` [9m, 5-(4-Methoxyphenyl)-7-phenyl-[1,2,4]triazolo[1,5-a]pyrimidin-6-amine], for which the IC50 came to 72.4 ± 0.98 µM.

As for `COc1ccc(-c2nc3ncnn3c(-c3ccc(OC)cc3)c2N)cc1` [9n, 5,7-Bis(4-methoxyphenyl)-[1,2,4]triazolo[1,5-a]pyrimidin-6-amine], the IC50 amounted to 52.66 ± 0.3 µM.

On to `COc1ccc(-c2nc3ncnn3c(-c3ccc(Cl)cc3)c2N)cc1` [9o, 7-(4-Chlorophenyl)-5-(4-methoxyphenyl)-[1,2,4]triazolo[1,5-a]pyrimidin-6-amine], for which it took 37.18 ± 0.23 µM to reach half-maximal inhibition (IC50).

`Nc1c(-c2ccc(Cl)cc2)nc2ncnn2c1-c1ccccc1` [9q, 5-(4-Chlorophenyl)-7-phenyl-[1,2,4]triazolo[1,5-a]pyrimidin-6-amine] returned an IC50 of 58.11 ± 0.34 µM.

Regarding `COc1ccc(-c2c(N)c(-c3ccc(Cl)cc3)nc3ncnn23)cc1` [9r, 5-(4-Chlorophenyl)-7-(4-methoxyphenyl)-[1,2,4]triazolo[1,5-a]pyrimidin-6-amine], half-maximal inhibition (IC50) was put at 41.5 ± 0.56 µM.

As for `Nc1c(-c2ccc(Cl)cc2)nc2ncnn2c1-c1ccc(Cl)cc1` [9s, 5,7-Bis(4-chlorophenyl)-[1,2,4]triazolo[1,5-a]pyrimidin-6-amine], the IC50 worked out at 24.32 ± 0.18 µM.
